Results reported in ChEMBL document CHEMBL5724801, “EUbOPEN Chemogenomics Library - Multiplex” (2024).
Several values for one entry are separate records, joined by “and”; a condition that tells them apart may be missing. Identical values can stand only once.

Each compound was assayed on Fibroblast (assay: Multiplex assay against human fibroblast). Settings: 12 h, 1 µM, compound concentration 1 uM.
Assay type: toxicity, cell-based
Summary of the method: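 Four dyes were applied at seeding to live cells: Hoechst33342, BioTracker Green Microtubule Cytoskeleton Dye, MitoTracker Red and Annexin V Alexa Fluor 680. Imaging after compound addition used a CQ1 microscope at 37°C and 5% CO2. CellPathfinder machine-learning gating then sorted cells into Hoechst high-intensity objects or normal cells, normal cells into healthy, pyknosed or fragmented nuclei, and pyknosed cells into mitotic or apoptotic, with tubulin, mitochondrial-mass and membrane-permeability phenotypes given as per cents of healthy-nucleus cells.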

Compound	Population Apoptotic (%)	Population Fragmented Nuclei (%)	Population Healthy Nuclei (%)	Population Hoechst High Intensity Objects (%)	Population Membrane Permeable-Phenotype (%)	Population Mitochondria Different-Phenotype (%)	Population Mitotic Cells (%)	Population Normal (%)	Population Pyknosed Nuclei (%)	Total Cell Count
CCCCC[C@H](O)/C=C/[C@H]1[C@H](O)CC(=O)[C@@H]1CCCCCCC(=O)O [ALPROSTADIL]	61% and 43%	16% and 23%	71% and 57%	0% and 4%	0% and 10%	1% and 2%	38% and 56%	99% and 95%	12% and 18%	150 and 169
Cl.N=C(N)NC(=O)Cc1c(Cl)cccc1Cl [GUANFACINE HYDROCHLORIDE]	44% and 28%	20% and 23%	62% and 45%	2%	0% and 3%	4% and 7%	55% and 71%	97%	16% and 31%	167 and 149

Same assay, conditions: 12 h, 1 µM, compound concentration 1 uM

Compound	Population Tubulin-Different-Phenotype (%)
Cl.N=C(N)NC(=O)Cc1c(Cl)cccc1Cl [GUANFACINE HYDROCHLORIDE]	32% and 46%

Same assay, conditions: 12 h, 10 µM, compound concentration 10 uM

Compound	Population Apoptotic (%)	Population Healthy Nuclei (%)	Population Membrane Permeable-Phenotype (%)	Population Mitochondria Different-Phenotype (%)	Population Mitotic Cells (%)	Population Normal (%)	Population Pyknosed Nuclei (%)	Population Tubulin-Different-Phenotype (%)	Total Cell Count	Population Fragmented Nuclei (%)
CCCCC[C@H](O)/C=C/[C@H]1[C@H](O)CC(=O)[C@@H]1CCCCCCC(=O)O [ALPROSTADIL]	36% and 34%	75% and 43%	2% and 11%	4% and 1%	63% and 65%	94% and 83%	17% and 31%	26% and 45%	136 and 146	
Cl.N=C(N)NC(=O)Cc1c(Cl)cccc1Cl [GUANFACINE HYDROCHLORIDE]	66% and 35%	68% and 47%	1% and 5%	5%	33% and 64%	99% and 89%	15% and 29%	24% and 46%	139 and 127	16% and 22%

Same assay, conditions: 12 h, 10 µM, compound concentration 10 uM

Compound	Population Hoechst High Intensity Objects (%)
Cl.N=C(N)NC(=O)Cc1c(Cl)cccc1Cl [GUANFACINE HYDROCHLORIDE]	0% and 10%

Same assay, conditions: 24 h, 1 µM, compound concentration 1 uM

Compound	Population Apoptotic (%)	Population Fragmented Nuclei (%)	Population Healthy Nuclei (%)	Population Hoechst High Intensity Objects (%)	Population Membrane Permeable-Phenotype (%)	Population Mitochondria Different-Phenotype (%)	Population Mitotic Cells (%)	Population Normal (%)	Population Pyknosed Nuclei (%)	Population Tubulin-Different-Phenotype (%)
CCCCC[C@H](O)/C=C/[C@H]1[C@H](O)CC(=O)[C@@H]1CCCCCCC(=O)O [ALPROSTADIL]	25% and 43%	15% and 22%	73% and 53%	0% and 2%	0% and 8%	1% and 8%	75% and 56%	99% and 97%	10% and 24%	15% and 40%
Cl.N=C(N)NC(=O)Cc1c(Cl)cccc1Cl [GUANFACINE HYDROCHLORIDE]	58% and 45%	22% and 23%	62% and 46%	1% and 6%	0% and 12%	5% and 8%	41% and 54%	98% and 93%	14% and 30%	26% and 50%

Same assay, conditions: 24 h, 1 µM, compound concentration 1 uM

Compound	Total Cell Count
CCCCC[C@H](O)/C=C/[C@H]1[C@H](O)CC(=O)[C@@H]1CCCCCCC(=O)O [ALPROSTADIL]	147 and 165
Cl.N=C(N)NC(=O)Cc1c(Cl)cccc1Cl [GUANFACINE HYDROCHLORIDE]	169 and 130

Same assay, conditions: 24 h, 10 µM, compound concentration 10 uM

Compound	Population Apoptotic (%)	Population Fragmented Nuclei (%)	Population Healthy Nuclei (%)	Population Membrane Permeable-Phenotype (%)	Population Mitochondria Different-Phenotype (%)	Population Mitotic Cells (%)	Population Normal (%)	Population Pyknosed Nuclei (%)	Total Cell Count	Population Hoechst High Intensity Objects (%)
CCCCC[C@H](O)/C=C/[C@H]1[C@H](O)CC(=O)[C@@H]1CCCCCCC(=O)O [ALPROSTADIL]	63% and 30%	14% and 27%	69% and 45%	0% and 16%	2% and 3%	36% and 69%	97% and 86%	15% and 26%	147 and 157	
Cl.N=C(N)NC(=O)Cc1c(Cl)cccc1Cl [GUANFACINE HYDROCHLORIDE]	63% and 25%	17% and 26%	68% and 55%	0% and 13%	4% and 3%	36% and 75%	98% and 95%	14% and 18%	137 and 114	1% and 4%

Same assay, conditions: 48 h, 1 µM, compound concentration 1 uM

Compound	Population Apoptotic (%)	Population Fragmented Nuclei (%)	Population Healthy Nuclei (%)	Population Hoechst High Intensity Objects (%)	Population Membrane Permeable-Phenotype (%)	Population Mitochondria Different-Phenotype (%)	Population Mitotic Cells (%)	Population Normal (%)	Population Pyknosed Nuclei (%)	Population Tubulin-Different-Phenotype (%)
CCCCC[C@H](O)/C=C/[C@H]1[C@H](O)CC(=O)[C@@H]1CCCCCCC(=O)O [ALPROSTADIL]	32% and 55%	18% and 26%	62% and 51%	1% and 3%	1% and 6%	4% and 8%	67% and 44%	98% and 96%	18% and 21%	30% and 44%
Cl.N=C(N)NC(=O)Cc1c(Cl)cccc1Cl [GUANFACINE HYDROCHLORIDE]	61% and 50%	25% and 33%	63% and 45%	1% and 3%	0% and 4%	6% and 11%	38% and 50%	98% and 96%	11% and 21%	32% and 57%

Same assay, conditions: 48 h, 1 µM, compound concentration 1 uM

Compound	Total Cell Count
CCCCC[C@H](O)/C=C/[C@H]1[C@H](O)CC(=O)[C@@H]1CCCCCCC(=O)O [ALPROSTADIL]	152 and 162
Cl.N=C(N)NC(=O)Cc1c(Cl)cccc1Cl [GUANFACINE HYDROCHLORIDE]	162 and 145

Same assay, conditions: 48 h, 10 µM, compound concentration 10 uM

Compound	Population Apoptotic (%)	Population Fragmented Nuclei (%)	Population Healthy Nuclei (%)	Population Mitochondria Different-Phenotype (%)	Population Mitotic Cells (%)	Population Normal (%)	Population Pyknosed Nuclei (%)	Population Tubulin-Different-Phenotype (%)	Total Cell Count	Population Hoechst High Intensity Objects (%)
CCCCC[C@H](O)/C=C/[C@H]1[C@H](O)CC(=O)[C@@H]1CCCCCCC(=O)O [ALPROSTADIL]	62% and 48%	11% and 33%	62% and 44%	7%	37% and 51%	97% and 83%	26% and 22%	34% and 60%	144	
Cl.N=C(N)NC(=O)Cc1c(Cl)cccc1Cl [GUANFACINE HYDROCHLORIDE]	66% and 45%	22% and 39%	67% and 41%	6% and 2%	33% and 54%	98% and 93%	10% and 19%	24% and 67%	142 and 120	1% and 6%

Same assay, conditions: 48 h, 10 µM, compound concentration 10 uM

Compound	Population Membrane Permeable-Phenotype (%)
Cl.N=C(N)NC(=O)Cc1c(Cl)cccc1Cl [GUANFACINE HYDROCHLORIDE]	1% and 8%
